In ChEMBL document CHEMBL4118023, “Bioactive Pentacyclic Triterpene Ester Derivatives from Alnus viridis ssp. viridis Bark” (J Nat Prod, 2017):

How the values were obtained:
A-375 = experiment: Cytotoxicity against human A375 cells assessed as reduction in cell viability after 48 hrs by MTT assay; type: functional, cell-based; settings: for IC50: A-375, 48 h
In short: (§1)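 Cells seeded at 1 × 10^4 per well, 24 h at 37 °C, 5% CO2, in RPMI-1640 with 10% FBS, penicillin and streptomycin. Compounds were prepared from DMSO stocks (50 mg/mL) and added at 2.5–50.0 μg/mL for 48 h; DMSO controls. MTT read-out; IC50 taken from a sigmoidal dose–response fit of % viability versus log concentration by nonlinear regression.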

A549 [1] = experiment: Cytotoxicity against human A549 cells assessed as reduction in cell viability after 48 hrs by MTT assay; type: functional, cell-based; settings: for IC50: A549, 48 h; in short: as §1
[2] = Selectivity index, ratio of IC50 for human MRC5 cells to IC50 for human A375 cells; type: toxicity; settings: MRC5 cells versus A375 cells, read-out: Ratio IC50
In short: (§2)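 Selectivity index is the IC50 in noncancerous MRC5 cells divided by the IC50 in the cancer line.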

MRC5 = experiment: Cytotoxicity against human MRC5 cells assessed as reduction in cell viability after 48 hrs by MTT assay; type: cell-based; settings: MRC5, 48 h; in short: as §1
[3] = Selectivity index, ratio of IC50 for human MRC5 cells to IC50 for human A549 cells; type: toxicity; settings: MRC5 cells versus A549 cells, read-out: Ratio IC50; in short: as §2
A549 [4] = experiment: Induction of apoptosis in human A549 cells assessed as live cells at cytotoxic IC50 after 24 hrs by Annexin V-FITC/propidium iodide staining based flow cytometry (reference value: 96.02%); type: functional
A549 [5] = experiment: Induction of apoptosis in human A549 cells assessed as early apoptotic cells at cytotoxic IC50 after 24 hrs by Annexin V-FITC/propidium iodide staining based flow cytometry (reference value: 2.25%); type: functional
A549 [6] = experiment: Induction of apoptosis in human A549 cells assessed as late apoptotic cells at cytotoxic IC50 after 24 hrs by Annexin V-FITC/propidium iodide staining based flow cytometry (reference value: 1.02%); type: functional
A549 [7] = experiment: Induction of apoptosis in human A549 cells assessed as necrotic cells at cytotoxic IC50 after 24 hrs by Annexin V-FITC/propidium iodide staining based flow cytometry (reference value: 0.71%); type: functional

Compound: C=C(C)[C@@H]1CC[C@]2(C(=O)O)CC[C@]3(C)[C@H](CC[C@@H]4[C@@]5(C)C[C@@H](OC(=O)/C=C/c6ccc(O)c(O)c6)[C@H](O)C(C)(C)[C@@H]5CC[C@]43C)[C@@H]12
- Activity (A-375): Dose-dependent effect
- IC50 (A-375): 6.3 µM
- Activity (A549 [1]): Dose-dependent effect
- IC50 (A549 [1]): 15.8 µM
- selectivity ratio [2]: 1.25
- IC50 (MRC5): 7.9 µM
- selectivity ratio [3]: 0.5

Compound: C=C(C)[C@@H]1CC[C@]2(C(=O)O)CC[C@]3(COC(=O)/C=C/c4ccc(O)c(O)c4)[C@H](CC[C@@H]4[C@@]5(C)CCC(=O)C(C)(C)[C@@H]5CC[C@]43C)[C@@H]12
- Activity (A-375): Dose-dependent effect
- IC50 (A-375): 7.7 µM
- Activity (A549 [1]): Dose-dependent effect
- IC50 (A549 [1]): 15.5 µM
- selectivity ratio [2]: 1.25
- IC50 (MRC5): 9.7 µM
- selectivity ratio [3]: 0.63

Compound: C=C(C)[C@@H]1CC[C@]2(C(=O)O)CC[C@]3(CO)[C@H](CC[C@@H]4[C@@]5(C)C[C@@H](OC(=O)/C=C/c6ccc(O)c(O)c6)[C@H](O)C(C)(C)[C@@H]5CC[C@]43C)[C@@H]12
- Activity (A-375): Dose-dependent effect
- IC50 (A-375): 11.5 µM
- Activity (A549 [1]): Dose-dependent effect
- IC50 (A549 [1]): 15.4 µM
- selectivity ratio [2]: 1.6
- IC50 (MRC5): 18.5 µM
- selectivity ratio [3]: 1.2

Compound: CC1(C)CC[C@]2(C(=O)O)CC[C@]3(C)C(=CC[C@@H]4[C@@]5(C)C[C@@H](OC(=O)/C=C/c6ccc(O)c(O)c6)[C@H](O)C(C)(C)[C@@H]5CC[C@]43C)[C@@H]2C1
- Activity (A-375): Dose-dependent effect
- IC50 (A-375): 11.8 µM
- Activity (A549 [1]): Dose-dependent effect
- IC50 (A549 [1]): 4.7 µM
- selectivity ratio [2]: 0.67
- IC50 (MRC5): 7.9 µM
- selectivity ratio [3]: 1.66

Compound: C=C(C)[C@@H]1CC[C@]2(C(=O)O)CC[C@]3(CO)[C@H](CC[C@@H]4[C@@]5(C)C[C@@H](OC(=O)/C=C/c6ccc(O)c(O)c6)[C@H](OC(=O)/C=C\c6ccc(O)cc6)C(C)(C)[C@@H]5CC[C@]43C)[C@@H]12
- Activity (A-375): Dose-dependent effect
- IC50 (A-375): 3.8 µM
- Activity (A549 [1]): Dose-dependent effect
- IC50 (A549 [1]): 5 µM
- Activity (A549 [4]): 86.87%
- Activity (A549 [5]): 11.92%
- Activity (A549 [6]): 0.28%
- selectivity ratio [2]: 2.66
- IC50 (MRC5): 10 µM
- selectivity ratio [3]: 2
- Activity (A549 [7]): 0.93%

Compound: C=C(C)[C@@H]1CC[C@]2(C(=O)O)CC[C@]3(C)[C@H](CC[C@@H]4[C@@]5(C)CC[C@H](O)C(C)(C)[C@@H]5CC[C@]43C)[C@@H]12 [BETULINIC ACID]
- IC50 (A-375): 43.7 µM
- IC50 (A549 [1]): 43.7 µM
- Activity (A549 [4]): 90.8%
- Activity (A549 [5]): 5.66%
- Activity (A549 [6]): 2.24%
- selectivity ratio [2]: 0.75
- IC50 (MRC5): 32.8 µM
- selectivity ratio [3]: 0.75
- Activity (A549 [7]): 1.3%

Compound: C=C(C)[C@@H]1CC[C@]2(C(=O)O)CC[C@]3(CO)[C@H](CC[C@@H]4[C@@]5(C)C[C@@H](OC(=O)/C=C/c6ccc(O)c(O)c6)[C@H](OC(=O)/C=C/c6ccc(O)cc6)C(C)(C)[C@@H]5CC[C@]43C)[C@@H]12
- Activity (A-375): Dose-dependent effect
- IC50 (A-375): 6.3 µM
- Activity (A549 [1]): Dose-dependent effect
- IC50 (A549 [1]): 6.3 µM
- selectivity ratio [2]: 1.25
- IC50 (MRC5): 7.8 µM
- selectivity ratio [3]: 1.25
